ChEMBL document CHEMBL4028895, “Structure-Activity Relationships and Biological Characterization of a Novel, Potent, and Serum Stable C-X-C Chemokine Receptor Type 4 (CXCR4) Antagonist” (J Med Chem, 2017)
Blank lines part the entries; values can stand above or below the molecule they belong to. Active and inactive are the calls of the source. The calls are words filed in the database; no cut-off is given here. Positions of bridges follow the written chain, without caps; N, C: chain ends. Non-standard residues stand in square brackets, D forms with d. Residues, ends and D or L forms follow the SMILES beside them. 2Nal = N[C@@H](Cc1ccc2ccccc2c1)C(=O)O; Pen = CC(C)(S)[C@H](N)C(=O)O

Experiments:
[1] = target: T1, C-X-C chemokine receptor type 4 (Homo sapiens, UniProt P61073); experiment: Inhibition of anti-CXCR4 PE antibody clone 12G5 binding to CXCR4 in human CCRF-CEM cells preincubated for 30 mins followed by anti-CXCR4 PE antibody clone 12G5 addition measured after 30 mins by flow cytometric method; format: cell-based
T1 sequence (P61073 whole entry): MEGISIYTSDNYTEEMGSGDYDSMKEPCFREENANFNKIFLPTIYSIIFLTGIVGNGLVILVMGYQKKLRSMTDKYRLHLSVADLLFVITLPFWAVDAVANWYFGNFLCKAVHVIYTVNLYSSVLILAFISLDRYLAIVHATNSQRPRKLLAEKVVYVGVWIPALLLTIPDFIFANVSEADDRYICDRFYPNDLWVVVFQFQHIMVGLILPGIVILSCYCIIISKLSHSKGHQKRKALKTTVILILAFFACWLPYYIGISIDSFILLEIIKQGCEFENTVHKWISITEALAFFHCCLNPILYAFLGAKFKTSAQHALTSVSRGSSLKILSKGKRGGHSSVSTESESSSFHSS
Summary of the method: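 5×10^5 CCRF-CEM cells (human T leukemia, CXCR4-overexpressing) were preincubated with peptide (10 pM–10 μM) in PBS with 0.2% BSA and 0.1% NaN3 for 30 min at 37 °C, 5% CO2. They were then labeled 30 min with anti-CXCR4 PE antibody (clone 12G5) and read by flow cytometry.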

[2] = target: T1, C-X-C chemokine receptor type 4; details: 10 nM
[3] = target: T1, C-X-C chemokine receptor type 4; experiment: Displacement of [125I]-CXCL12 from CXCR4 in human CCRF-CEM cells after 1 hr by gamma counting method; format: cell-based
Summary of the method: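 CCRF-CEM cells suspended in binding buffer (PBS, 5 mM MgCl2, 1 mM CaCl2, 0.25% BSA, pH 7.4) with competitor from 10 pM to 10 μM and 60 pM 125I-CXCL12 (2200 Ci/mmol) tracer. Bound radioactivity counted on a γ counter after 1 h at 4 °C, expressed as percent of total counts. One-site fit gave IC50; mean ± SD of three experiments.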

[4] = target: T1, C-X-C chemokine receptor type 4; details: 10 nM; remark: listed apart in the source
[5] = Metabolic stability in 90% human serum assessed as parent compound remaining at 1 mM measured at 60 mins by ESI-RP-HPLC method; format: ADME, cell-free; details: read-out: Stability
Summary of the method: (§1)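 Peptide water solution (1 mM, 10 μL) mixed with 90 μL human serum, giving 0.1 mM peptide in 90% serum, at 37 °C. Aliquots taken at 0, 15, 30, 60, 90 and 120 min. Proteins precipitated with ACN (0.1% TFA) and spun 12 000 rpm, 15 min, 4 °C. Supernatant run on ESI-RP-HPLC; relative amount from A230 peak integration.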

[6] = Metabolic stability in 90% human serum assessed as parent compound remaining at 1 mM measured at 15 mins by ESI-RP-HPLC method; format: ADME, cell-free; details: read-out: Stability; summary of the method: as §1
[7] = Metabolic stability in 90% human serum assessed as parent compound remaining at 1 mM measured at 90 mins by ESI-RP-HPLC method; format: ADME, cell-free; details: read-out: Stability; summary of the method: as §1
[8] = target: T2, C-X-C chemokine receptor type 3 (Homo sapiens) (UniProt P49682); experiment: Inhibition of anti-CXCR3 FITC antibody clone 1C6/clone 49801 binding to CXCR3 in human COLO205 cells at 0.01 to 10 uM preincubated for 30 mins followed by anti-CXCR3 FITC antibody clone 1C6/clone 49801 addition measured after 30 mins by flow cytometric method; format: cell-based
T2 sequence (whole entry): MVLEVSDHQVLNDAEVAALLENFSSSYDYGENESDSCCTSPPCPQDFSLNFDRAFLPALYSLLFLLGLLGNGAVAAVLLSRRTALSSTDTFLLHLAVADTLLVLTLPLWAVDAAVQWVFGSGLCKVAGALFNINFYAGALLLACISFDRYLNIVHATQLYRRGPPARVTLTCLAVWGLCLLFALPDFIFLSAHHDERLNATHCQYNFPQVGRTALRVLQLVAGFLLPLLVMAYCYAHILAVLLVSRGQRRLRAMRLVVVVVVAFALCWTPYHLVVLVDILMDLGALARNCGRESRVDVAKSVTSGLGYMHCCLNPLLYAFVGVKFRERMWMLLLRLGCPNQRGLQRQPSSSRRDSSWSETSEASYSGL
Summary of the method: (§2)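 Selectivity runs: peptide preincubated 30 min at 37 °C, 5% CO2 in PBS with 0.2% BSA and 0.1% NaN3, then cells labeled with receptor antibody and read by flow cytometry. CXCR3: COLO205 colorectal cells, anti-CXCR3 FITC antibody. CXCR7: MCF-7 breast cells, anti-CXCR7 APC antibody (clone 11G8). Results given as mean ± SD.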

[9] = target: T1, C-X-C chemokine receptor type 4; details: 1 to 100 nM
[10] = target: Atypical chemokine receptor 3 (Homo sapiens) (UniProt P25106); experiment: Inhibition of anti-CXCR7 APC antibody clone 11G8 binding to CXCR7 in human MCF7 cells at 0.01 to 10 uM preincubated for 30 mins followed by anti-CXCR7 APC antibody clone 11G8 addition measured after 30 mins by flow cytometric method; format: cell-based; summary of the method: as §2
Sequence of Atypical chemokine receptor 3 (Homo sapiens) (P25106 whole entry): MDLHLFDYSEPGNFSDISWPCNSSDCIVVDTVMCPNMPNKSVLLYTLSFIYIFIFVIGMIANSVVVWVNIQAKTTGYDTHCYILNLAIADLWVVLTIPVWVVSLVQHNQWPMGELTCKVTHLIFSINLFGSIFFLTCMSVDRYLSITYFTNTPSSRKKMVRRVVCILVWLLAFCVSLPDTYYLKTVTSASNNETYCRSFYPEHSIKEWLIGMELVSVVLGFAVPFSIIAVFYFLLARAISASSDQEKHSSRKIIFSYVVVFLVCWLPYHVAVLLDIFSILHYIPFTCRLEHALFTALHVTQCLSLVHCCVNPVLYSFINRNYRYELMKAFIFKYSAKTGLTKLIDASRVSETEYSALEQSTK

[11] = target: T1, C-X-C chemokine receptor type 4; details: 10 nM; remark: listed apart in the source
[12] = Metabolic stability in 90% human serum assessed as parent compound remaining at 1 mM measured at 120 mins by ESI-RP-HPLC method; format: ADME, cell-free; details: read-out: Stability; summary of the method: as §1
[13] = Metabolic stability in 90% human serum assessed as parent compound remaining at 1 mM measured at 30 mins by ESI-RP-HPLC method; format: ADME, cell-free; details: read-out: Stability; summary of the method: as §1
Serum [14] = experiment: Drug level in 90% human serum treated with (4R,7S,10S,13S,16R)-16-((S)-2-((S)-2-amino-5-guanidinopentanamido)propanamido)-7,10-dibenzyl-13-(3-guanidinopropyl)-6,9,12,15-tetraoxo-1,2-dithia-5,8,11,14-tetraazacycloheptadecane-4-carboxylic acid at 1 mM after 15 mins by ESI-RP-HPLC method; format: ADME, cell-free; details: 0.25 h, 1000 µM; summary of the method: as §1
Serum [15] = experiment: Drug level in 90% human serum treated with (4R,7S,10S,13S,16R)-16-((S)-2-((S)-2-amino-5-guanidinopentanamido)propanamido)-7,10-dibenzyl-13-(3-guanidinopropyl)-6,9,12,15-tetraoxo-1,2-dithia-5,8,11,14-tetraazacycloheptadecane-4-carboxylic acid at 1 mM after 30 mins by ESI-RP-HPLC method; format: ADME, cell-free; details: 0.5 h, 1000 µM; summary of the method: as §1

SMILES: CC(=O)N[C@@H](CCCNC(=N)N)C(=O)N[C@@H](C)C(=O)N[C@@H]1CSSC(C)(C)[C@@H](C(=O)O)NC(=O)[C@H](Cc2ccc3ccccc3c2)NC(=O)[C@H](Cc2ccccc2)NC(=O)[C@H](CCCNC(=N)N)NC1=O
IC50 [1]: 1800 nM

SMILES: CC(=O)N[C@@H](CCCNC(=N)N)C(=O)N[C@@H](C)C(=O)N[C@@H]1CSSC(C)(C)[C@@H](C(=O)O)NC(=O)[C@H](Cc2ccc(O)cc2)NC(=O)[C@H](Cc2ccccc2)NC(=O)[C@H](CCCNC(=N)N)NC1=O
IC50 [1]: 360 nM

SMILES: CC(=O)N[C@@H](CCCNC(=N)N)C(=O)N[C@@H](C)C(=O)N[C@@H]1CSSC(C)(C)[C@@H](C(=O)O)NC(=O)[C@H](Cc2ccccc2)NC(=O)[C@H](Cc2ccccc2)NC(=O)[C@H](CCCNC(=N)N)NC1=O
IC50 [1]: 40 nM

SMILES: CC(=O)N[C@@H](CCCNC(=N)N)C(=O)N[C@@H](C)C(=O)N[C@@H]1CSSC(C)(C)[C@@H](C(=O)O)NC(=O)[C@H](Cc2ccccc2)NC(=O)[C@H](Cc2ccc(O)cc2)NC(=O)[C@H](CCCNC(=N)N)NC1=O
IC50 [1]: 2140 nM

SMILES: CC(=O)N[C@@H](CCCNC(=N)N)C(=O)N[C@@H](C)C(=O)N[C@@H]1CSSC(C)(C)[C@@H](C(=O)O)NC(=O)[C@H](Cc2ccc(Cl)cc2)NC(=O)[C@H](Cc2ccccc2)NC(=O)[C@H](CCCNC(=N)N)NC1=O
IC50 [1]: 1250 nM

SMILES: CC(=O)N[C@@H](CCCNC(=N)N)C(=O)N[C@@H](C)C(=O)N[C@@H]1CSSC(C)(C)[C@@H](C(=O)O)NC(=O)[C@H](Cc2cnc[nH]2)NC(=O)[C@H](Cc2ccc3ccccc3c2)NC(=O)[C@H](CCCNC(=N)N)NC1=O (Ac-RA[dC]R[2Nal]H[Pen]-OH; disulfide 3-7)
inhibition [4]: inactive
remaining at 1 h, 1000 µM [5]: 100%
remaining at 0.25 h, 1000 µM [6]: 100%
remaining at 1.5 h, 1000 µM [7]: 100%
inhibition [8]: inactive
inhibition [9]: Active
inhibition [10]: inactive
inhibition [11]: Active
IC50 [1]: 1.5 nM
remaining at 2 h, 1000 µM [12]: 100%
remaining at 0.5 h, 1000 µM [13]: 100%

SMILES: C[C@H](N)C(=O)N[C@H]1CSSC[C@@H](C(=O)O)NC(=O)[C@H](Cc2ccccc2)NC(=O)[C@H](Cc2ccccc2)NC(=O)[C@H](CCCNC(=N)N)NC1=O (H-ACRFFC-OH; disulfide 2-6)
Drug metabolism (Serum [14]): Metabolite_Detected

SMILES: N=C(N)NCCC[C@@H]1NC(=O)[C@@H](N)CSSC[C@@H](C(=O)O)NC(=O)[C@H](Cc2ccccc2)NC(=O)[C@H](Cc2ccccc2)NC1=O (H-CRFFC-OH; disulfide 1-5)
Drug metabolism (Serum [15]): Metabolite_Detected

SMILES: C[C@H](NC(=O)[C@@H](N)CCCNC(=N)N)C(=O)N[C@H]1CSSC[C@@H](C(=O)O)NC(=O)[C@H](Cc2ccccc2)NC(=O)[C@H](Cc2ccccc2)NC(=O)[C@H](CCCNC(=N)N)NC1=O (H-RACRFFC-OH; disulfide 3-7)
remaining at 1 h, 1000 µM [5]: 0%
remaining at 0.25 h, 1000 µM [6]: 67%
remaining at 1.5 h, 1000 µM [7]: 0%
IC50 [1]: 6200 nM
remaining at 2 h, 1000 µM [12]: 0%
remaining at 0.5 h, 1000 µM [13]: 0%

More lines, now with the values ahead:

IC50 [1]: > 10000 nM
SMILES: CC(=O)N[C@@H](CCCNC(=N)N)C(=O)N[C@@H](C)C(=O)N[C@H]1C(=O)N[C@@H](CCCNC(=N)N)C(=O)N[C@@H](Cc2ccccc2)C(=O)N[C@@H](Cc2ccccc2)C(=O)N[C@H](C(=O)O)CSSC1(C)C

IC50 [1]: 3690 nM
SMILES: CC(=O)N[C@@H](CCCNC(=N)N)C(=O)N[C@@H](C)C(=O)N[C@@H]1CSSC(C)(C)[C@@H](C(=O)O)NC(=O)[C@H](Cc2ccccc2)NC(=O)[C@H](Cc2cccc3ccccc23)NC(=O)[C@H](CCCNC(=N)N)NC1=O

IC50 [1]: 22 nM
SMILES: CC(=O)N[C@@H](CCCNC(=N)N)C(=O)N[C@@H](C)C(=O)N[C@@H]1CSSC(C)(C)[C@@H](C(=O)O)NC(=O)[C@H](Cc2ccccc2)NC(=O)[C@H](Cc2ccc3ccccc3c2)NC(=O)[C@H](CCCNC(=N)N)NC1=O

IC50 [1]: > 10000 nM
SMILES: CC(=O)N[C@@H](CCCNC(=N)N)C(=O)N[C@@H](C)C(=O)N[C@@H]1CSSC(C)(C)[C@@H](C(=O)O)NC(=O)[C@H](Cc2ccc([N+](=O)[O-])cc2)NC(=O)[C@H](Cc2ccccc2)NC(=O)[C@H](CCCNC(=N)N)NC1=O

IC50 [1]: 70 nM
SMILES: CC(=O)N[C@@H](CCCNC(=N)N)C(=O)N[C@@H](C)C(=O)N[C@@H]1CSSC(C)(C)[C@@H](C(=O)O)NC(=O)[C@H](Cc2ccccc2)NC(=O)[C@H](Cc2ccc(Cl)cc2)NC(=O)[C@H](CCCNC(=N)N)NC1=O

IC50 [1]: > 10000 nM
SMILES: CC(=O)N[C@@H](CCCNC(=N)N)C(=O)N[C@@H](C)C(=O)N[C@@H]1CSSC(C)(C)[C@@H](C(=O)O)NC(=O)[C@H](Cc2ccccc2)NC(=O)[C@H](Cc2cnc[nH]2)NC(=O)[C@H](CCCNC(=N)N)NC1=O

IC50 [1]: 210 nM
SMILES: CC(=O)N[C@@H](CCCNC(=N)N)C(=O)N[C@@H](C)C(=O)N[C@@H]1CSSC(C)(C)[C@@H](C(=O)O)NC(=O)[C@H](Cc2ccccc2)NC(=O)[C@H](Cc2ccc([N+](=O)[O-])cc2)NC(=O)[C@H](CCCNC(=N)N)NC1=O

IC50 [1]: 6 nM
SMILES: CC(=O)N[C@@H](CCCNC(=N)N)C(=O)N[C@@H](C)C(=O)N[C@@H]1CSSC(C)(C)[C@@H](C(=O)O)NC(=O)[C@H](Cc2cnc[nH]2)NC(=O)[C@H](Cc2ccccc2)NC(=O)[C@H](CCCNC(=N)N)NC1=O

IC50 [1]: 1530 nM
SMILES: CC(=O)N[C@@H](CCCNC(=N)N)C(=O)N[C@@H](C)C(=O)N[C@H]1C(=O)N[C@@H](CCCNC(=N)N)C(=O)N[C@@H](Cc2ccccc2)C(=O)N[C@@H](Cc2ccccc2)C(=O)N[C@H](C(=O)O)C(C)(C)SSC1(C)C

IC50 [1]: 180 nM
SMILES: CC(=O)N[C@@H](CCCNC(=N)N)C(=O)N[C@@H](C)C(=O)N[C@@H]1CSSC(C)(C)[C@@H](C(=O)O)NC(=O)[C@H](Cc2cccc3ccccc23)NC(=O)[C@H](Cc2ccccc2)NC(=O)[C@H](CCCNC(=N)N)NC1=O

inhibition [2]: inactive
SMILES: c1cc(CN2CCCNCCNCCCNCC2)ccc1CN1CCCNCCNCCCNCC1

IC50 [3]: 338 nM
IC50 [1]: 53 nM
SMILES: CC(=O)N[C@@H](CCCNC(=N)N)C(=O)N[C@@H](C)C(=O)N[C@@H]1CSSC[C@@H](C(=O)O)NC(=O)[C@H](Cc2ccccc2)NC(=O)[C@H](Cc2ccccc2)NC(=O)[C@H](CCCNC(=N)N)NC1=O (Ac-RA[dC]RFFC-OH; disulfide 3-7)
